Measured values: ChEMBL document CHEMBL3232916, “1-(4-Methoxyphenyl)-5-(3,4,5-trimethoxyphenyl)-1H-1,2,4-triazole-3-carboxamides: synthesis, molecular modeling, evaluation of their anti-inflammatory activity and ulcerogenicity” (Eur J Med Chem, 2014)

Experiments:
[1] = test system: Rattus norvegicus; experiment: Antiinflammatory activity in albino rat assessed as inhibition of carrageenan-induced paw edema at 0.28 mmol/kg, po administered 30 mins before carrageenan challenge measured after 1 hr relative to control; format: functional
Summary of the method: (§1)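 Male albino rats, n = 4 per group. Dosed orally as a suspension in 0.5% w/v CMC in water; controls received CMC alone. 0.1 mL of freshly prepared 1% carrageenan in saline was injected subplantar into the right hind paw 30 min after dosing, with saline in the left paw. Right paw thickness was read by Vernier caliper before and at 1–5 h. Result is % decrease in edema vs control, mean ± S.E.M.; one-way ANOVA.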

[2] = test system: Rattus norvegicus; experiment: Antiinflammatory activity in albino rat assessed as inhibition of carrageenan-induced paw edema at 0.28 mmol/kg, po administered 30 mins before carrageenan challenge measured after 2 hrs relative to control; format: functional; summary of the method: as §1
[3] = test system: Rattus norvegicus; experiment: Antiinflammatory activity in albino rat assessed as inhibition of carrageenan-induced paw edema at 0.28 mmol/kg, po administered 30 mins before carrageenan challenge measured after 3 hrs relative to control; format: functional; summary of the method: as §1
[4] = test system: Rattus norvegicus; experiment: Antiinflammatory activity in albino rat assessed as inhibition of carrageenan-induced paw edema at 0.28 mmol/kg, po administered 30 mins before carrageenan challenge measured after 4 hrs relative to control; format: functional; summary of the method: as §1
[5] = test system: Rattus norvegicus; experiment: Antiinflammatory activity in albino rat assessed as inhibition of carrageenan-induced paw edema at 0.28 mmol/kg, po administered 30 mins before carrageenan challenge measured after 5 hrs relative to control; format: functional; summary of the method: as §1
[6] = test system: Rattus norvegicus; experiment: Ulcerogenic effect in albino rat assessed as ulcer index at 0.28 mmol/kg, po; format: toxicity, organism-based; conditions: in vivo
Summary of the method: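 Rat gastric ulcers were graded by area: level I <1 mm², level II 1–3 mm², level III >3 mm². Ulcer index = 1×(level I count) + 2×(level II) + 3×(level III). Reported as mean ± S.E.M., n = 4.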

[7] = test system: Rattus norvegicus; experiment: Antiinflammatory activity in albino rat assessed as inhibition of carrageenan-induced paw edema at 0.28 mmol/kg, po administered 30 mins before carrageenan challenge measured after 3 hrs relative to indomethacin; format: functional; conditions: read-out: INH
Summary of the method: (§2)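 Calculated from the 3 h % edema inhibition in carrageenan paw edema (male albino rats, oral dosing in 0.5% CMC 30 min before 1% carrageenan subplantar injection). Expressed as % of the inhibition given by the reference drug in the same assay.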

[8] = test system: Rattus norvegicus; experiment: Antiinflammatory activity in albino rat assessed as inhibition of carrageenan-induced paw edema at 0.28 mmol/kg, po administered 30 mins before carrageenan challenge measured after 3 hrs relative to celecoxib; format: functional; conditions: read-out: INH; summary of the method: as §2
[9] = target: T1, Prostaglandin G/H synthase 1 (Ovis aries, UniProt P05979); experiment: Inhibition of ovine COX1 assessed as prostaglandin F2alpha level
T1 sequence (P05979 whole entry): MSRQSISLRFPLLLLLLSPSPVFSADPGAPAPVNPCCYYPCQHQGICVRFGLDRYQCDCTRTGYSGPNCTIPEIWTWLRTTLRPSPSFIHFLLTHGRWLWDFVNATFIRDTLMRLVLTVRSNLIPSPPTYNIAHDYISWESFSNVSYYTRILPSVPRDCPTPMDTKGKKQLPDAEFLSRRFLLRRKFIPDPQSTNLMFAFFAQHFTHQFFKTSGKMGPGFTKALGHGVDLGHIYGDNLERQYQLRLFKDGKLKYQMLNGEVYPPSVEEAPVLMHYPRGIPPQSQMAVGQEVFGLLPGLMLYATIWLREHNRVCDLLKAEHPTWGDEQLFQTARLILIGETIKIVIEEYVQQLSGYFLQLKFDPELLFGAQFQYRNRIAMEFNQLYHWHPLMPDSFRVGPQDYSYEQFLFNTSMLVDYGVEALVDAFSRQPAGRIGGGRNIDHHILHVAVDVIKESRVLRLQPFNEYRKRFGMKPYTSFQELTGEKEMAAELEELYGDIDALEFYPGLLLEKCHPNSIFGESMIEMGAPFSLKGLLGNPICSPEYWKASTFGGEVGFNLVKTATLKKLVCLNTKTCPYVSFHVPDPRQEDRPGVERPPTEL

[10] = target: T2, Prostaglandin G/H synthase 2 (Homo sapiens, UniProt P35354); experiment: Inhibition of human recombinant COX2 assessed as prostaglandin F2alpha level
T2 sequence (P35354 whole entry): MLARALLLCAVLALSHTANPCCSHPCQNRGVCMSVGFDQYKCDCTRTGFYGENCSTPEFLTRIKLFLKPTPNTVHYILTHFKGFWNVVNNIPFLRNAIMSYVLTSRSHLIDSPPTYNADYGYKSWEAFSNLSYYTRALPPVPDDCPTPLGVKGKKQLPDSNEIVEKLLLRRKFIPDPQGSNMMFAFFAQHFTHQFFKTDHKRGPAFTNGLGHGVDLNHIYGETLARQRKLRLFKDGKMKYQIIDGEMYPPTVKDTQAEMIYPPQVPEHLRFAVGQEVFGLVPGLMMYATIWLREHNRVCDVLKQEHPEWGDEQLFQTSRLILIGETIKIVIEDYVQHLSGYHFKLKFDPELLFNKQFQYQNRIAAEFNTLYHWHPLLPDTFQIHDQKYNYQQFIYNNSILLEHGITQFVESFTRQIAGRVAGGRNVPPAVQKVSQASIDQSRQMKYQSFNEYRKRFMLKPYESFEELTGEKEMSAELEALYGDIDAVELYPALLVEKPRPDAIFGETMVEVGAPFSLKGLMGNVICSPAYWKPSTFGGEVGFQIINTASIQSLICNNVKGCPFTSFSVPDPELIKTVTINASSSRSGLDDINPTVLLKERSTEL

[11] = Selectivity ratio IC50 for ovine COX1 to IC50 for human recombinant COX2

COc1ccc(NC(=O)c2nc(-c3cc(OC)c(OC)c(OC)c3)n(-c3ccc(OC)cc3)n2)cc1
inhibition in vivo at 280 µmol/kg [1]: 39%
inhibition in vivo at 280 µmol/kg [2]: 45%
inhibition in vivo at 280 µmol/kg [3]: 67%
inhibition in vivo at 280 µmol/kg [4]: 63%
inhibition in vivo at 280 µmol/kg [5]: 51%
UI [6]: 4.5
paw edema inhibition relative to indomethacin at 280 µmol/kg [7]: 86%
paw edema inhibition relative to celecoxib at 280 µmol/kg [8]: 99%

COc1ccc(-n2nc(C(=O)Nc3ccc(C)cc3)nc2-c2cc(OC)c(OC)c(OC)c2)cc1
inhibition in vivo at 280 µmol/kg [1]: 38%
inhibition in vivo at 280 µmol/kg [2]: 60%
inhibition in vivo at 280 µmol/kg [3]: 60%
inhibition in vivo at 280 µmol/kg [4]: 58%
inhibition in vivo at 280 µmol/kg [5]: 42%
UI [6]: 5.5
paw edema inhibition relative to indomethacin at 280 µmol/kg [7]: 77%
paw edema inhibition relative to celecoxib at 280 µmol/kg [8]: 88%

COc1ccc(-n2nc(C(=O)Nc3ccc(O)cc3)nc2-c2cc(OC)c(OC)c(OC)c2)cc1
inhibition in vivo at 280 µmol/kg [1]: 36%
inhibition in vivo at 280 µmol/kg [2]: 35%
inhibition in vivo at 280 µmol/kg [3]: 50%
inhibition in vivo at 280 µmol/kg [4]: 37%
inhibition in vivo at 280 µmol/kg [5]: 27%
UI [6]: 1
paw edema inhibition relative to indomethacin at 280 µmol/kg [7]: 64%
paw edema inhibition relative to celecoxib at 280 µmol/kg [8]: 74%

Cc1ccc(-c2cc(C(F)(F)F)nn2-c2ccc(S(N)(=O)=O)cc2)cc1 [CELECOXIB]
inhibition in vivo at 280 µmol/kg [1]: 42%
inhibition in vivo at 280 µmol/kg [2]: 48%
inhibition in vivo at 280 µmol/kg [3]: 68%
inhibition in vivo at 280 µmol/kg [4]: 57%
inhibition in vivo at 280 µmol/kg [5]: 51%
UI [6]: 0.5

CNC(=O)c1nc(-c2cc(OC)c(OC)c(OC)c2)n(-c2ccc(OC)cc2)n1
inhibition in vivo at 280 µmol/kg [1]: 56%
inhibition in vivo at 280 µmol/kg [2]: 74%
inhibition in vivo at 280 µmol/kg [3]: 74%
inhibition in vivo at 280 µmol/kg [4]: 65%
inhibition in vivo at 280 µmol/kg [5]: 50%
UI [6]: 7.5
paw edema inhibition relative to indomethacin at 280 µmol/kg [7]: 95%
paw edema inhibition relative to celecoxib at 280 µmol/kg [8]: 109%
IC50 [9]: 45.9 µM
IC50 [10]: 68.2 µM
Ratio IC50 [11]: 0.67

COc1ccc(-n2nc(C(=O)Nc3ccc(C(=O)O)cc3)nc2-c2cc(OC)c(OC)c(OC)c2)cc1
inhibition in vivo at 280 µmol/kg [1]: 50%
inhibition in vivo at 280 µmol/kg [2]: 57%
inhibition in vivo at 280 µmol/kg [3]: 74%
inhibition in vivo at 280 µmol/kg [4]: 69%
inhibition in vivo at 280 µmol/kg [5]: 60%
UI [6]: 12
paw edema inhibition relative to indomethacin at 280 µmol/kg [7]: 95%
paw edema inhibition relative to celecoxib at 280 µmol/kg [8]: 109%

COc1ccc(-n2nc(C(=O)Nc3ccc(Cl)cc3)nc2-c2cc(OC)c(OC)c(OC)c2)cc1
inhibition in vivo at 280 µmol/kg [1]: 55%
inhibition in vivo at 280 µmol/kg [2]: 70%
inhibition in vivo at 280 µmol/kg [3]: 78%
inhibition in vivo at 280 µmol/kg [4]: 75%
inhibition in vivo at 280 µmol/kg [5]: 70%
UI [6]: 5
paw edema inhibition relative to indomethacin at 280 µmol/kg [7]: 100%
paw edema inhibition relative to celecoxib at 280 µmol/kg [8]: 115%
IC50 [9]: > 100 µM
IC50 [10]: > 100 µM

COc1ccc(-n2nc(C(=O)Nc3ccc(OC)c(OC)c3)nc2-c2cc(OC)c(OC)c(OC)c2)cc1
inhibition in vivo at 280 µmol/kg [1]: 57%
inhibition in vivo at 280 µmol/kg [2]: 68%
inhibition in vivo at 280 µmol/kg [3]: 78%
inhibition in vivo at 280 µmol/kg [4]: 70%
inhibition in vivo at 280 µmol/kg [5]: 61%
UI [6]: 7
paw edema inhibition relative to indomethacin at 280 µmol/kg [7]: 100%
paw edema inhibition relative to celecoxib at 280 µmol/kg [8]: 115%
IC50 [9]: > 100 µM
IC50 [10]: > 100 µM

COc1ccc(-n2nc(C(=O)NN)nc2-c2cc(OC)c(OC)c(OC)c2)cc1
inhibition in vivo at 280 µmol/kg [1]: 36%
inhibition in vivo at 280 µmol/kg [2]: 47%
inhibition in vivo at 280 µmol/kg [3]: 57%
inhibition in vivo at 280 µmol/kg [4]: 54%
inhibition in vivo at 280 µmol/kg [5]: 56%
UI [6]: 2
paw edema inhibition relative to indomethacin at 280 µmol/kg [7]: 73%
paw edema inhibition relative to celecoxib at 280 µmol/kg [8]: 84%
IC50 [9]: 39.8 µM
IC50 [10]: 46.3 µM
Ratio IC50 [11]: 0.86

COc1ccc(-n2nc(C(=O)Nc3cccc(C(F)(F)F)c3)nc2-c2cc(OC)c(OC)c(OC)c2)cc1
inhibition in vivo at 280 µmol/kg [1]: 48%
inhibition in vivo at 280 µmol/kg [2]: 55%
inhibition in vivo at 280 µmol/kg [3]: 65%
inhibition in vivo at 280 µmol/kg [4]: 56%
inhibition in vivo at 280 µmol/kg [5]: 50%
UI [6]: 5
paw edema inhibition relative to indomethacin at 280 µmol/kg [7]: 83%
paw edema inhibition relative to celecoxib at 280 µmol/kg [8]: 96%

COc1ccc(-n2nc(C(=O)Nc3ccccc3)nc2-c2cc(OC)c(OC)c(OC)c2)cc1
inhibition in vivo at 280 µmol/kg [1]: 45%
inhibition in vivo at 280 µmol/kg [2]: 51%
inhibition in vivo at 280 µmol/kg [3]: 54%
inhibition in vivo at 280 µmol/kg [4]: 50%
inhibition in vivo at 280 µmol/kg [5]: 46%
UI [6]: 4
paw edema inhibition relative to indomethacin at 280 µmol/kg [7]: 69%
paw edema inhibition relative to celecoxib at 280 µmol/kg [8]: 79%

COc1ccc(-n2nc(C(=O)Nc3ccc(Br)cc3)nc2-c2cc(OC)c(OC)c(OC)c2)cc1
inhibition in vivo at 280 µmol/kg [1]: 40%
inhibition in vivo at 280 µmol/kg [2]: 50%
inhibition in vivo at 280 µmol/kg [3]: 66%
inhibition in vivo at 280 µmol/kg [4]: 59%
inhibition in vivo at 280 µmol/kg [5]: 57%
UI [6]: 1.8
paw edema inhibition relative to indomethacin at 280 µmol/kg [7]: 85%
paw edema inhibition relative to celecoxib at 280 µmol/kg [8]: 97%
IC50 [9]: > 100 µM
IC50 [10]: > 100 µM

COc1ccc(-n2nc(C(N)=O)nc2-c2cc(OC)c(OC)c(OC)c2)cc1
inhibition in vivo at 280 µmol/kg [1]: 40%
inhibition in vivo at 280 µmol/kg [2]: 59%
inhibition in vivo at 280 µmol/kg [3]: 72%
inhibition in vivo at 280 µmol/kg [4]: 71%
inhibition in vivo at 280 µmol/kg [5]: 64%
UI [6]: 9
paw edema inhibition relative to indomethacin at 280 µmol/kg [7]: 92%
paw edema inhibition relative to celecoxib at 280 µmol/kg [8]: 106%

CCNC(=O)c1nc(-c2cc(OC)c(OC)c(OC)c2)n(-c2ccc(OC)cc2)n1
inhibition in vivo at 280 µmol/kg [1]: 60%
inhibition in vivo at 280 µmol/kg [2]: 68%
inhibition in vivo at 280 µmol/kg [3]: 69%
inhibition in vivo at 280 µmol/kg [4]: 58%
inhibition in vivo at 280 µmol/kg [5]: 52%
UI [6]: 9
paw edema inhibition relative to indomethacin at 280 µmol/kg [7]: 88%
paw edema inhibition relative to celecoxib at 280 µmol/kg [8]: 101%

COc1ccc(-n2nc(C(=O)Nc3ccccc3OC)nc2-c2cc(OC)c(OC)c(OC)c2)cc1
inhibition in vivo at 280 µmol/kg [1]: 52%
inhibition in vivo at 280 µmol/kg [2]: 57%
inhibition in vivo at 280 µmol/kg [3]: 30%
inhibition in vivo at 280 µmol/kg [4]: 24%
inhibition in vivo at 280 µmol/kg [5]: 10%
UI [6]: 5
paw edema inhibition relative to indomethacin at 280 µmol/kg [7]: 38%
paw edema inhibition relative to celecoxib at 280 µmol/kg [8]: 44%
